The test system of assay [1] is Escherichia coli. Put plainly: Antibacterial activity against Escherichia coli MG1655 grown as biofilms harboring plasmid pBR322 carrying blaTEM-1 and tetA(C) genes after 24 hrs by agar dilution method. Type of assay: functional. Summed up: (§1)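 Biofilm MIC: cultures diluted to OD600 0.1 in LB, grown in PVC 96-well plates 24 h at 37°C without shaking; antibiotic added directly without washing as 10-fold dilutions, then 24 h more.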

Assay [2] concerns Escherichia coli. Put plainly: Antibacterial activity against Escherichia coli MG1655 harboring plasmid pBR322 carrying blaTEM-1 and tetA(C) genes grown as planktonic cells after 24 hrs by agar dilution method. To be noted: K-12 substr. MG1655, 24 h.
Assay [3] has as its system Escherichia coli. Put plainly: Antibacterial activity against Escherichia coli MG1655 grown as planktonic cells after 24 hrs by agar dilution method. The class given is functional. The note with it: K-12 substr. MG1655, 24 h. For orientation: In agar dilution, organisms are placed on agar that contains the substance at set levels.
In assay [4] the test system is Escherichia coli. Put plainly: Antibacterial activity against Escherichia coli MG1655 grown as biofilms after 24 hrs by agar dilution method. The note with it: K-12 substr. MG1655, 24 h. Type of assay: functional. An outline of the steps:
as §1

Assay [5] relates to Escherichia coli. As to the kind of experiment: Antibacterial activity against Escherichia coli OCL62 grown as planktonic cells after 24 hrs by agar dilution method. Type of assay: functional. The note with it: OCL62, 24 h.
In assay [6] the test system is Escherichia coli. Put plainly: Antibacterial activity against Escherichia coli OCL62 grown as biofilms after 24 hrs by agar dilution method. Type of assay: functional. The note with it: OCL62, 24 h. An outline of the steps:
as §1

The subject of assay [7] is Escherichia coli. As to the kind of experiment: Antibacterial activity against Escherichia coli MG1655 harboring grown as biofilms plasmid pBR322 carrying blaTEM-1 and tetA(C) genes assessed as decrease in bacterial biofilms formation at 5 ug/ml by GFP assay. Type of assay: functional. The note with it: K-12 substr. MG1655.
Assay [8] relates to Escherichia coli. Put plainly: Antibacterial activity against Escherichia coli MG1655 grown as biofilms harboring plasmid pBR322 carrying blaTEM-1 and tetA(C) genes assessed as reduction in bacterial biofilms formation. The class given is functional. To be noted: K-12 substr. MG1655. An outline of the steps: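 Biofilms grown in LB on PVC 96-well plates (inoculum OD600 0.1, 24 h, 37°C, static), then antibiotic added as 10-fold dilutions for 24 h. Eight replicates per condition, four independent experiments.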

Assay [9] deals with Escherichia coli. Put plainly: Antibacterial activity against Escherichia coli MG1655 grown as planktonic cells harboring plasmid pBR322 carrying blaTEM-1 and tetA(C) genes assessed as reduction in bacterial biofilms formation. The class given is functional. To be noted: K-12 substr. MG1655.
In assay [10] the test system is Escherichia coli. Put plainly: Antibacterial activity against Escherichia coli MG1655 grown as biofilms assessed as inhibition of bacterial biofilms formation at 5 to 500 ug/ml. The class given is functional. The note with it: K-12 substr. MG1655. An outline of the steps:
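MG1655 biofilms grown in LB in PVC 96-well plates from early-stationary cultures diluted to OD600 0.1, static 24 h at 37°C. Antibiotic added unwashed as 10-fold dilutions (0.0000005–500 μg/ml) for another 24 h.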

For assay [11], the system named is Escherichia coli. As to the kind of experiment: Antibacterial activity against Escherichia coli OCL62 grown as biofilms harboring plasmid pBR322 carrying blaTEM-1 and tetA(C) genes after 24 hrs by crystal violet staining method. The note with it: OCL62, 24 h.
Assay [12] concerns Escherichia coli. As to the kind of experiment: Antibacterial activity against Escherichia coli OCL62 harboring plasmid pBR322 carrying blaTEM-1 and tetA(C) genes grown as planktonic cells after 24 hrs by broth microdilution method. The note with it: OCL62, 24 h.

Among the data in ChEMBL document CHEMBL1671674, “Induction of multidrug resistance mechanism in Escherichia coli biofilms by interplay between tetracycline and ampicillin resistance genes” (2009) are MIC, inhibition and Activity values, retold here.

Values after ≈ are worked out from the molar mass of the structure shown. Active and inactive are the calls of the source. No cut-off for these calls is given here.

As for GENTAMICIN, the MIC in [1] (K-12 substr. MG1655) stood at 0.005 mg/L.

On to `O=C(N[C@H](CO)[C@H](O)c1ccc([N+](=O)[O-])cc1)C(Cl)Cl` [CHLORAMPHENICOL], for which the MIC in assay [2] stood at 0.5 mg/L (≈ 1.55 µM); in [1] (K-12 substr. MG1655, 24 h), 5 mg/L (≈ 15.5 µM).

Regarding `CC1(C)S[C@@H]2[C@H](NC(=O)[C@H](N)c3ccccc3)C(=O)N2[C@H]1C(=O)O` [AMPICILLIN], the MIC turned out to be 0.5 mg/L (≈ 1.43 µM) in assay [3]; 5 mg/L (≈ 14.3 µM) in [4]; 500 mg/L (≈ 1430 µM) in assay [2]; 5 mg/L (≈ 14.3 µM) in assay [1] (K-12 substr. MG1655, 24 h); 5 mg/L (≈ 14.3 µM) in [5]; 5 mg/L (≈ 14.3 µM) in assay [6]. In addition, the MIC in [11] was determined as 50 mg/L (≈ 143 µM); in [12], 5 mg/L (≈ 14.3 µM). Besides, the inhibition entry in [7] and in assay [8] was “Active” each time. The inhibition entry in assay [9] was “inactive”. For the same molecule, in [10], the result was Active.

On to `CC[C@H]1OC(=O)[C@H](C)[C@@H](O[C@H]2C[C@@](C)(OC)[C@@H](O)[C@H](C)O2)[C@H](C)[C@@H](O[C@@H]2O[C@H](C)C[C@H](N(C)C)[C@H]2O)[C@](C)(O)C[C@@H](C)C(=O)[C@H](C)[C@@H](O)[C@]1(C)O` [ERYTHROMYCIN], for which the MIC in assay [2] came out at 0.5 mg/L (≈ 0.681 µM); in assay [1] (K-12 substr. MG1655, 24 h) it was 5 mg/L (≈ 6.81 µM).

Take `CN(C)[C@@H]1C(O)=C(C(N)=O)C(=O)[C@@]2(O)C(O)=C3C(=O)c4c(O)cccc4[C@@](C)(O)[C@H]3C[C@@H]12` [TETRACYCLINE]: the MIC was 0.5 mg/L (≈ 1.13 µM) in assay [3]; 500 mg/L (≈ 1130 µM) in assay [4]; 500 mg/L (≈ 1130 µM) in assay [2]; more than 500 mg/L in assay [1] (K-12 substr. MG1655, 24 h). For the same molecule, the inhibition result in assay [7] is “Active”. Besides, the result in [10] was Active.

Turning to `NC[C@H]1O[C@H](O[C@H]2[C@H](O)[C@@H](O[C@H]3O[C@H](CO)[C@@H](O)[C@H](N)[C@H]3O)[C@H](N)C[C@@H]2N)[C@H](O)[C@@H](O)[C@@H]1O` [KANAMYCIN], the MIC in assay [1] (K-12 substr. MG1655, 24 h) was 0.5 mg/L (≈ 1.03 µM).

As to `CC1(C)S[C@@H]2[C@H](NC(=O)Cc3ccccc3)C(=O)N2[C@H]1C(=O)O` [PENICILLIN G], the MIC came out at 5 mg/L (≈ 15 µM) in [2] and 0.5 mg/L (≈ 1.5 µM) in assay [1] (K-12 substr. MG1655, 24 h).
